“Also recorded” adds a separate entry of the source. Read-outs that look alike come from different tables or passages of the source. Values belong to the molecule of their own block, whether it stands above or below them.
Assays:
[1] = target: T1, recombinant murine iNOS (Mus musculus, UniProt P29477); assay: Irreversible inhibition kinetics; type: biochemical; conditions: for Inactivation (irreversible inhibition) of iNOS: qualitative; for Ki: Kitz and Wilson
[2] = target: T1, recombinant murine iNOS; assay: Determination of substrate activity; type: biochemical; conditions: up to 2 mM
Outline: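 Recombinant murine iNOS expressed in E. coli. NO output is read as oxyhemoglobin oxidised to metHb, by absorbance change at 401 nm over the first 60 s at 37 °C. The mix holds NADPH 100 µM, oxyHb 0.125 mg/mL and tetrahydrobiopterin 10 µM in 100 mM Hepes pH 7.4. Test compound is tested up to 2 mM. The reaction starts on adding enzyme.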

[3] = target: T1, recombinant murine iNOS; assay: HPLC / LC/MS of amino acid metabolites from inactivation mixtures; type: biochemical; conditions: OPA/MCE derivatization HPLC
Outline: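 E. coli-expressed murine iNOS is incubated with test compound (2 mM stock), NADPH (39 mM stock), H4B (8 mM stock), catalase and glycerol in Hepes 100 mM pH 7.4 for 3 h at 37 °C. Aliquots are derivatised with o-phthalaldehyde/2-mercaptoethanol (20:1 v/v). Separation is C18 reversed-phase HPLC, 50 mM sodium acetate pH 5.9 to 80% methanol gradient, 1.0 mL/min, detection at 340 nm.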

[4] = target: iNOS dimer (Mus musculus, UniProt P29477); assay: LT-PAGE assay of iNOS dimer/monomer after inactivation; type: biochemical, murine; conditions: native iNOS control 65 ± 5
[5] = target: T2, iNOS heme cofactor (Mus musculus, UniProt P29477); assay: HPLC and LC/MS determination of heme and biliverdin after treatment of iNOS; type: biochemical, murine; conditions: for Biliverdin formation: HPLC with UV or MS detection; for Heme loss: qualitative
Outline: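 After iNOS treatment with test compound, biliverdin is analysed by LC/MS with diode-array detection at 401 nm. Column is C18 reversed-phase, with water and acetonitrile each containing 0.1% TFA, at 1.0 mL/min. Solvent B rises linearly from 40% to 60% over 10 min, then returns to 40% within 2 min and holds 3 min.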

[6] = target: T1, recombinant murine iNOS; assay: Hemoglobin assay for iNOS activity; type: biochemical; conditions: different concentrations of inhibitor and L-arginine
[7] = target: T1, recombinant murine iNOS; conditions: cited from earlier work
[8] = target: T2, iNOS heme cofactor; conditions: LC-electrospray MS and HPLC; cited from earlier work
[9] = system: NOS; conditions: cited from earlier work

T1 sequence (P29477 whole entry): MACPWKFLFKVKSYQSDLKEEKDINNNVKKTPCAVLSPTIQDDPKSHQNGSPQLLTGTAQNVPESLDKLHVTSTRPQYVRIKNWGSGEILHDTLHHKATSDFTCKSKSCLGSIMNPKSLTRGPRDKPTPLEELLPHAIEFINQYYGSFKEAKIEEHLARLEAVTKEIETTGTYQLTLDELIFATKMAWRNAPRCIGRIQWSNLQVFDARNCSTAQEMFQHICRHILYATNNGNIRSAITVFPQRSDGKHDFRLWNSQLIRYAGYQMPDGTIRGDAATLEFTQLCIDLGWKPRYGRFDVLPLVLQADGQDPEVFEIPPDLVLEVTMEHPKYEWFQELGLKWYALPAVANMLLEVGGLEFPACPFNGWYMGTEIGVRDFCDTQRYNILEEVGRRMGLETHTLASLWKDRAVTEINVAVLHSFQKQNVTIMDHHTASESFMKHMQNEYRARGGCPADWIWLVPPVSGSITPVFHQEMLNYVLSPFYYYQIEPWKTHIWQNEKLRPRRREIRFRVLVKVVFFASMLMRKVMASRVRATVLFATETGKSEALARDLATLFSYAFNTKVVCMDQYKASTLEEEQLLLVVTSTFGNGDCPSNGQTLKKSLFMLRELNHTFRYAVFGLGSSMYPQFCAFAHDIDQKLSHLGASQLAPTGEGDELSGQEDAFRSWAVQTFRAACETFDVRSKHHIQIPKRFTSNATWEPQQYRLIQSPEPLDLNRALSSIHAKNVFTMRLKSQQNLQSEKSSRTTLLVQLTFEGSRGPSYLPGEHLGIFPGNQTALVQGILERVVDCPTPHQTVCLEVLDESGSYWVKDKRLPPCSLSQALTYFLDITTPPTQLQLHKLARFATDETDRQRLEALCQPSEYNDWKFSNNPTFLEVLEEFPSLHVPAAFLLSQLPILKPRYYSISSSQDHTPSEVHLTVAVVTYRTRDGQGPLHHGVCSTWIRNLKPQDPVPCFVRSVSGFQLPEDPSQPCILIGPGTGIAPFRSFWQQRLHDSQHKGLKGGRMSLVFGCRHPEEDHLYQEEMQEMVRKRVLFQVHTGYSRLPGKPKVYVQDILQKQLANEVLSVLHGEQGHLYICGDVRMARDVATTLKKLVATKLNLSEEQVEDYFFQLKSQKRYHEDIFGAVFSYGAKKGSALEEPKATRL

Structure (SMILES): [2H]C([2H])([2H])C([2H])([2H])C(=N)NCCC[C@H](N)C(=O)O [Compound 26, (S)-2-amino-5-(propanimidamido-2,2,3,3,3-d5)pentanoic acid]
- kinact [1]: 0.073 min⁻¹
- kinact/KI [1]: 4.42 M⁻¹ s⁻¹
- H/D ratio of KI ([1]; 8 versus 26): 0.884 ± 0.068
- Inactivation (irreversible inhibition) of iNOS [1]: inactivated iNOS

Structure (SMILES): N=CNCCC[C@H](N)C(=O)O [Compound 7]
- Inactivation (irreversible inhibition) of iNOS [1]: does not act as a substrate or as an inactivator; also recorded: did not inactivate iNOS
- Substrate activity (NO generation / products) [2]: does not act as a substrate

Structure (SMILES): CC(=N)NCc1cccc(CN)c1 [Compound 1400W, N-(3-(aminomethyl)benzyl)acetamidine]
- Conversion of active site heme in iNOS to biliverdin [8]: convert the active site heme in iNOS to biliverdin IXα

Structure (SMILES): CN=C(NC)NCCCC(N)C(=O)O (stereo not shown) [Compound 6a, N^ω, N^ωω-dimethylarginine]
- NOS inhibition [9]: endogenous NOS inhibitor

Structure (SMILES): CN=C(NC)NCCCC(N)C(=O)O (stereo not shown) [Compound 6b, N^ω,N’^ω-dimethylarginine]
- NOS inhibition [9]: inactive

Second part, led by results:

- kinact/KI ([1]; iNOS inactivation): 5.17 ± 0.467 M⁻¹ s⁻¹
- kinact ([1]; iNOS inactivation, 37 °C): 0.0743 ± 0.0073 min⁻¹
- Ki ([1]; iNOS inactivation): 243 ± 31.4 µM
- Substrate activity (NO generation / products) [2]: no nitric oxide was formed
- % iNOS Dimer remaining after inactivation [4]: 46 ± 2%
- Heme lost by incubation with iNOS [5]: < 5%
- Heme loss [5]: No apparent heme loss
Structure (SMILES): CCC(=N)NCCC[C@H](N)C(=O)O [Compound 8]
- Metabolites from inactivation of iNOS [3]: none was detected; also recorded: no 22 was observed
- Inactivation (irreversible inhibition) of iNOS [1]: inactivators; also recorded: irreversible inhibitors; also recorded: weak irreversible inhibition; also recorded: time-, concentration-, and NADPH-dependent inhibitor
- Biliverdin formation [5]: No apparent heme loss or biliverdin formation; also recorded: no biliverdin could be detected

- Inhibition type [6]: competitive
- % iNOS Dimer remaining after inactivation [4]: 51 ± 4%
Structure (SMILES): CC(=N)NCCC[C@H](N)C(=O)O [Compound 4, N^5-(1-iminoethyl)-L-ornithine]
- Inactivation of iNOS [7]: time-, concentration-, and NADPH-dependent iNOS inactivator
- Conversion of active site heme in iNOS to biliverdin [8]: convert the active site heme in iNOS to biliverdin IXα

- Metabolites from inactivation of iNOS [3]: none was detected
- kinact/KI ([1]; iNOS inactivation): 3.3 ± 0.16 M⁻¹ s⁻¹
- kinact ([1]; iNOS inactivation, 37 °C): 0.131 ± 0.0095 min⁻¹
- Ki ([1]; iNOS inactivation): 674 ± 80 µM
- Substrate activity (NO generation / products) [2]: no nitric oxide was formed
- % iNOS Dimer remaining after inactivation [4]: 47 ± 5%
- Heme lost by incubation with iNOS [5]: < 5%
- Heme loss [5]: No apparent heme loss
Structure (SMILES): CCCC(=N)NCCC[C@H](N)C(=O)O [Compound 9]
- Inactivation (irreversible inhibition) of iNOS [1]: inactivators; also recorded: irreversible inhibitors; also recorded: weak irreversible inhibition
- Biliverdin formation [5]: No apparent heme loss or biliverdin formation; also recorded: no biliverdin could be detected

- Inactivation (irreversible inhibition) of iNOS [1]: No inactivation was observed
Structure (SMILES): CC(C)C(=N)NCCC[C@H](N)C(=O)O [Compound 10]
